Measured values published in ChEMBL document CHEMBL1151962, “Identification of N,1,4,4-tetramethyl-8-{[4-(4-methylpiperazin-1-yl)phenyl]amino}-4,5-dihydro-1H-pyrazolo[4,3-h]quinazoline-3-carboxamide (PHA-848125), a potent, orally available cyclin dependent kinase inhibitor” (J Med Chem, 2009).

Legend:
[1] = AUC in fasted nu/nu mouse at 10 mg/kg, po LC/MS/MS analysis; type: ADME, organism-based; set-up: dose 10 mg/kg, route oral; conditions: plasma
Method in brief: (§1)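 Overnight-fasted male Nu/Nu mice received a single 10 mg/kg dose iv or orally, in 5% dextrose vehicle, given as the hydrochloride salt. Three mice per route. Saphenous vein blood was drawn predose and at 0.083 (iv) or 0.25 (po), 0.5, 1, 6 and 24 h. Samples were spun at 10000g for 3 min at 4 °C, and plasma was stored at -80 °C until analysis.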

[2] = Oral bioavailability in fasted nu/nu mouse at 10 mg/kg by LC/MS/MS analysis; type: ADME, organism-based; conditions: in vivo; method in brief: as §1
Cytochrome P450 3A4 = Cytochrome P450 3A4 (Homo sapiens, UniProt P08684); test: Inhibition of human CYP3A4 assessed as compound remaining by LC/MS/MS analysis; type: ADME; set-up: concentration or dose not given beside the values
Cytochrome P450 3A4, sequence (P08684 whole entry): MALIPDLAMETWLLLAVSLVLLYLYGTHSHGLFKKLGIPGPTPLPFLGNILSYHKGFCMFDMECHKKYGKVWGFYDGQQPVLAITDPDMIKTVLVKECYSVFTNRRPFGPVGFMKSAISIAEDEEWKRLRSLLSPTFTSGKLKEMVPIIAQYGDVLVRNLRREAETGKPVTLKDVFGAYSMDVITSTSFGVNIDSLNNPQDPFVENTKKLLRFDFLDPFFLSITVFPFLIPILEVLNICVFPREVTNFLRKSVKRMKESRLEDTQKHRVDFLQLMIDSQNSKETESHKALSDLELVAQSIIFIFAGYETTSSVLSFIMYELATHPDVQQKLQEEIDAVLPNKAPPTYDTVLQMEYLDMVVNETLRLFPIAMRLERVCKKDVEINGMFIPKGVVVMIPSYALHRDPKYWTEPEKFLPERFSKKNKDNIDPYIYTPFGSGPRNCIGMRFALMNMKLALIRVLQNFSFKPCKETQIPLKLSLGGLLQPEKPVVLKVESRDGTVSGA

[3] = Solubility in 5% dextrose; type: physicochemical
[4] = Clearance in fasted nu/nu mouse at 10 mg/kg, iv by LC/MS/MS analysis; type: ADME, organism-based; set-up: dose 10 mg/kg, route intravenous; conditions: in vivo; method in brief: as §1
[5] = Half life in fasted nu/nu mouse at 10 mg/kg, iv by LC/MS/MS analysis; type: ADME, organism-based; set-up: dose 10 mg/kg, route intravenous; conditions: in vivo; method in brief: as §1
[6] = Half life in fasted nu/nu mouse at 10 mg/kg, po by LC/MS/MS analysis; type: ADME, organism-based; set-up: dose 10 mg/kg, route oral; conditions: in vivo; method in brief: as §1
[7] = Volume of distribution at steady state in fasted nu/nu mouse at 10 mg/kg, iv by LC/MS/MS analysis; type: ADME, organism-based; set-up: dose 10 mg/kg, route intravenous; conditions: in vivo, read-out: Vdss; method in brief: as §1
[8] = Cmax in fasted nu/nu mouse at 10 mg/kg, po by LC/MS/MS analysis; type: ADME, organism-based; set-up: dose 10 mg/kg, route oral; conditions: in vivo; method in brief: as §1
Homo sapiens = organism: Homo sapiens; test: Protein binding in human plasma; conditions: read-out: PPB (converted)
Mus musculus = test: Hepatic blood flow in fasted nu/nu mouse at 10 mg/kg, iv by LC/MS/MS analysis; type: ADME, organism-based, Liver; set-up: dose 10 mg/kg, route intravenous; conditions: in vivo

AUC [1] [µM·h]	bioavailability [2] [%]	Activity (Cytochrome P450 3A4) [%]	solubility [3] [µg/mL]	clearance [4] [mL/min/kg]	half-life [5] [h]	half-life [6] [h]	Vd [7] [L/kg]	Cmax [8] [nM]	fraction unbound (Homo sapiens)	Compound	Activity (Mus musculus) [%]
2.51	38	63	10000	43.7	1.9	3.9	5.27	600		CNC(=O)c1nn(C)c2c1C(C)(C)Cc1cnc(Nc3ccc(OC4CCN(C)CC4)cc3)nc1-2.Cl	
1.97	28	77	10000	53.3	1.4	3.4	4.04	570	0.05	CNC(=O)c1nn(C)c2c1C(C)(C)Cc1cnc(Nc3ccc(CN(C)C)cc3)nc1-2.Cl	
3.37	42	50	10000	31.6	1.8	4.2	3.23	770	0.01	CNC(=O)c1nn(C)c2c1C(C)(C)Cc1cnc(Nc3ccc(CN4CCN(C)CC4)cc3)nc1-2.Cl	

Compound	AUC [1] [µM·h]	bioavailability [2] [%]	Activity (Cytochrome P450 3A4) [%]	solubility [3] [µg/mL]	clearance [4] [mL/min/kg]	half-life [5] [h]	half-life [6] [h]	Vd [7] [L/kg]	Cmax [8] [nM]	fraction unbound (Homo sapiens)	Activity (Mus musculus) [%]
CNC(=O)c1nn(C)c2c1C(C)(C)Cc1cnc(Nc3ccc(N4CCN(C)CC4)cc3)nc1-2.Cl	8.29	85	85	10000	31.2	2.6	2.9	4.82	2350		36
